Results: ChEMBL document CHEMBL4428045, “Antioxidant properties of thio-caffeine derivatives: Identification of the newly synthesized 8-[(pyrrolidin-1-ylcarbonothioyl)sulfanyl]caffeine as antioxidant and highly potent cytoprotective agent” (Bioorg Med Chem Lett, 2016)
The source made the active and inactive calls. The calls are words filed in the database; no cut-off is given here.

Tests used:
[1] = Hemolytic activity in human erythrocytes at 0.1 mg/ml incubated for 60 mins by spectrophotometric analysis; format: ADME, cell-based, Erythrocyte; settings: read-out: Activity
In short: (§1)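 RBCs were incubated with compound for 60 min. Haemolysis below 5% was taken as not significant.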

[2] = Induction of hemolysis in human erythrocytes assessed as effect on osmotic resistance at 0.1 mg/ml incubated for 60 mins by erythrocyte osmotic fragility assay; format: cell-based; settings: 1 h
In short: (§2)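 After 60 min of compound treatment, RBC osmotic resistance was expressed as %NaCl and compared with untreated control cells (p < 0.05).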

[3] = Metal chelating activity of the compound assessed as inhibition of Fe2+-ferrozine complex formation incubated for 10 mins by spectrophotometric analysis; format: functional
[4] = test system: Erythrocyte; test: Hemolytic activity in human erythrocytes assessed as change in cell shape by measuring discocytes level at 0.1 mg/ml incubated for 60 mins by […]; format: ADME, cell-based; settings: 1 h
[5] = Antioxidant activity assessed as DPPH radical scavenging activity at 0.025 to 0.1 mg/ml incubated for 30 mins in dark by spectrophotometric analysis; format: functional
[6] = test system: Erythrocyte; test: Cytoprotection against AAPH-induced haemolysis in human erythrocytes at 0.01 to 1 mg/l pre-incubated for 20 mins before 60 mM AAPH addition for 4 hrs by spectrophotometric analysis; format: functional; settings: in the assay text read “0.025 to 0.1 mg/ml” for “0.01 to 1 mg/l”
In short: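 Human erythrocytes (RBCs) pre-incubated 20 min with compound or the standards Trolox and BHT, then challenged with 60 mM AAPH to induce free-radical haemolysis. Data are means SD (n = 4), with significance set at p < 0.05.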

[7] = Antioxidant activity assessed as DPPH radical scavenging activity incubated for 30 mins in dark by spectrophotometric analysis; format: functional
[8] = Antioxidant activity assessed as ferric ion reducing activity using Fe3+(CN-)6 at 0.1 mg/ml incubated for 20 mins by spectrophotometric analysis relative to trolox; format: functional; design: scale not given: the % may be the effect or the level left
[9] = Antioxidant activity assessed as DPPH radical scavenging activity at 0.1 mg/ml incubated for 30 mins in dark by spectrophotometric analysis relative to trolox; format: functional
[10] = Antioxidant activity assessed as ferric ion reducing activity using Fe3+(CN-)6 at 0.1 mg/ml incubated for 20 mins by spectrophotometric analysis relative to BHT; format: functional
[11] = Antioxidant activity assessed as ferric ion reducing activity using Fe3+(CN-)6 incubated for 20 mins by spectrophotometric analysis; format: functional
[12] = Antioxidant activity assessed as ferric ion reducing activity using Fe3+(CN-)6 at 0.025 to 0.1 mg/ml incubated for 20 mins by spectrophotometric analysis relative to BHT; format: functional
[13] = Antioxidant activity assessed as DPPH radical scavenging activity at 0.1 mg/ml incubated for 30 mins in dark by spectrophotometric analysis relative to BHT; format: functional
[14] = Antioxidant activity assessed as ferric ion reducing activity using Fe3+(CN-)6 at 0.025 to 0.1 mg/ml incubated for 20 mins by spectrophotometric analysis relative to trolox; format: functional; design: scale not given: the % may be the effect or the level left
[15] = Induction of hemolysis in human erythrocytes assessed as change in RBC shape by measuring echinocytes and spherocytes level at 0.1 mg/ml preincubated for 60 mins followed by AAPH induction measured after 4 hrs by […]; format: cell-based
[16] = Induction of hemolysis in human erythrocytes assessed as reduction in osmotic resistance at 0.1 mg/ml incubated for 60 mins by erythrocyte osmotic fragility assay relative to NaCl (reference value: 0.451%); format: cell-based; design: scale not given: the % may be the effect or the level left; settings: 1 h; in short: as §2
[17] = Hemolytic activity in human erythrocytes at 0.025 mg/ml incubated for 60 mins by spectrophotometric analysis; format: ADME, cell-based, Erythrocyte; settings: read-out: Activity; in short: as §1
[18] = test system: Erythrocyte; test: Hemolytic activity in human erythrocytes assessed as echinocytes/spherocytes formation incubated for 60 mins by microscopic analysis; format: ADME, cell-based; settings: 1 h
In short: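 RBCs were incubated with compound for 60 min, and cell morphology was then assessed by optical microscopy for echinocytes, spherocytes and RBC ghosts.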

[19] = Hemolytic activity in human erythrocytes at 0.05 mg/ml incubated for 60 mins by spectrophotometric analysis; format: ADME, cell-based, Erythrocyte; settings: read-out: Activity; in short: as §1

For `CSc1nc2c(c(=O)n(C)c(=O)n2C)n1C`, the hemolysis at 1 h, 0.1 mg/ml [1] was 0 to 5%, the Activity [2] was “Non-Toxic” and the Activity [3] was “inactive”. The Activity [4] was “Non-Toxic”, the Activity [5] was less than 10% and the Activity [6] was 10%.
In the case of `CCCSc1nc2c(c(=O)n(C)c(=O)n2C)n1C`, the hemolysis at 1 h, 0.1 mg/ml [1] is reported as 0 to 5%, the Activity [2] is reported as “Non-Toxic” and the Activity [3] is reported as “inactive”. The Activity [4] was “Non-Toxic”, the Activity [5] was less than 10% and the Activity [6] was “inactive”.
For `Cn1c(=S)c2c(ncn2C)n(C)c1=O`, the hemolysis at 1 h, 0.1 mg/ml [1] was 0 to 5%, the Activity [2] was “Non-Toxic” and the Activity [3] was “inactive”. The Activity [4] was “Non-Toxic”, the Activity [5] was less than 10% and the Activity [6] was “Active”.
With `Cn1c(=O)c2c(nc(SC(=S)N3CCCC3)n2C)n(C)c1=O` the Activity [7] was “Dose-dependent effect”, the hemolysis at 1 h, 0.1 mg/ml [1] was 0 to 5% and the Activity [2] was “Non-Toxic”. The Activity [3] was “inactive”, the Activity [8] was 65% and the Activity [4] was “Non-Toxic”. For the same molecule, the Activity [9] was 67%, the Activity [6] was “Active” and the Activity [10] was “Active”. For the same molecule, the Activity [11] was “Dose-dependent effect”.
For `Cc1c(C)c2c(c(C)c1O)CCC(C)(C(=O)O)O2` (centres undefined), the Activity [6] was “Active”.
In the case of `Cc1cc(C(C)(C)C)c(O)c(C(C)(C)C)c1`, the Activity [9] is reported as “Active” and the Activity [11] is reported as “Active”.
In the case of `Cn1c(=O)c2c(ncn2C)n(C)c1=O` [CAFFEINE], the hemolysis at 1 h, 0.1 mg/ml [1] is reported as 0 to 5%, the Activity [2] is reported as “Non-Toxic” and the Activity [3] is reported as “inactive”. For the same molecule, the Activity [4] was “Non-Toxic”, the Activity [5] was less than 10% and the Activity [6] was 10%.
With `CC(C)Sc1nc2c(c(=O)n(C)c(=O)n2C)n1C` the hemolysis at 1 h, 0.1 mg/ml [1] was 0 to 5%, the Activity [12] was “Active” and the Activity [2] was “Non-Toxic”. The Activity [3] was “inactive”, the Activity [4] was “Non-Toxic” and the Activity [9] was 34%. For the same molecule, the Activity [13] was “Active”, the Activity [6] was 10% and the Activity [14] was 38%.
In the case of `Cn1c(=S)c2c(ncn2C)n(C)c1=S`, the hemolysis at 1 h, 0.1 mg/ml [1] is reported as 0 to 5%, the Activity [2] is reported as “Non-Toxic” and the Activity [3] is reported as “inactive”. The Activity [4] was “Non-Toxic”, the Activity [5] was less than 10% and the Activity [6] was “Active”.
For `CCSc1nc2c(c(=O)n(C)c(=O)n2C)n1C`, the hemolysis at 1 h, 0.1 mg/ml [1] was 0 to 5%, the Activity [2] was “Non-Toxic” and the Activity [3] was “inactive”. The Activity [4] was “Non-Toxic”, the Activity [5] was less than 10% and the Activity [6] was 10%.
For `Cn1c(=O)c2c(nc(Sc3ccccc3)n2C)n(C)c1=O`, the Activity [15] was “Toxic”, the hemolysis at 1 h, 0.1 mg/ml [1] was 57.2% and the Activity [2] was “Toxic”. For the same molecule, the Activity [3] was “inactive”, the Activity [16] was 0.488% and the hemolysis at 1 h, 0.025 mg/ml [17] was less than 5%. The Activity [5] was less than 10%, the Activity [18] was “Toxic” and the Activity [6] was “inactive”. It also gave a hemolysis at 1 h, 0.05 mg/ml [19] of 26.9%.
For `Cn1c(=O)c2c(nc(SC(C)(C)C)n2C)n(C)c1=O`, the hemolysis at 1 h, 0.1 mg/ml [1] was 0 to 5%, the Activity [2] was “Non-Toxic” and the Activity [3] was “inactive”. For the same molecule, the Activity [4] was “Non-Toxic”, the Activity [5] was less than 10% and the Activity [6] was “inactive”.
